The text below walks through data of ChEMBL document CHEMBL4422626, “Optimization of novel benzofuro[3,2-b]pyridin-2(1H)-one derivatives as dual inhibitors of BTK and PI3Kδ” (Eur J Med Chem, 2019).

The source made the active and inactive calls. The calls are words filed in the database; no cut-off is given here.

Assay [1] addresses T1, Tyrosine-protein kinase BTK (Homo sapiens, UniProt Q06187). As to the kind of experiment: Inhibition of BTK (unknown origin) by ADP-gloassay.
The target of assay [2] is T2, Phosphatidylinositol 4,5-bisphosphate 3-kinase catalytic subunit delta isoform (Homo sapiens) (UniProt O00329).
T2 sequence (whole entry): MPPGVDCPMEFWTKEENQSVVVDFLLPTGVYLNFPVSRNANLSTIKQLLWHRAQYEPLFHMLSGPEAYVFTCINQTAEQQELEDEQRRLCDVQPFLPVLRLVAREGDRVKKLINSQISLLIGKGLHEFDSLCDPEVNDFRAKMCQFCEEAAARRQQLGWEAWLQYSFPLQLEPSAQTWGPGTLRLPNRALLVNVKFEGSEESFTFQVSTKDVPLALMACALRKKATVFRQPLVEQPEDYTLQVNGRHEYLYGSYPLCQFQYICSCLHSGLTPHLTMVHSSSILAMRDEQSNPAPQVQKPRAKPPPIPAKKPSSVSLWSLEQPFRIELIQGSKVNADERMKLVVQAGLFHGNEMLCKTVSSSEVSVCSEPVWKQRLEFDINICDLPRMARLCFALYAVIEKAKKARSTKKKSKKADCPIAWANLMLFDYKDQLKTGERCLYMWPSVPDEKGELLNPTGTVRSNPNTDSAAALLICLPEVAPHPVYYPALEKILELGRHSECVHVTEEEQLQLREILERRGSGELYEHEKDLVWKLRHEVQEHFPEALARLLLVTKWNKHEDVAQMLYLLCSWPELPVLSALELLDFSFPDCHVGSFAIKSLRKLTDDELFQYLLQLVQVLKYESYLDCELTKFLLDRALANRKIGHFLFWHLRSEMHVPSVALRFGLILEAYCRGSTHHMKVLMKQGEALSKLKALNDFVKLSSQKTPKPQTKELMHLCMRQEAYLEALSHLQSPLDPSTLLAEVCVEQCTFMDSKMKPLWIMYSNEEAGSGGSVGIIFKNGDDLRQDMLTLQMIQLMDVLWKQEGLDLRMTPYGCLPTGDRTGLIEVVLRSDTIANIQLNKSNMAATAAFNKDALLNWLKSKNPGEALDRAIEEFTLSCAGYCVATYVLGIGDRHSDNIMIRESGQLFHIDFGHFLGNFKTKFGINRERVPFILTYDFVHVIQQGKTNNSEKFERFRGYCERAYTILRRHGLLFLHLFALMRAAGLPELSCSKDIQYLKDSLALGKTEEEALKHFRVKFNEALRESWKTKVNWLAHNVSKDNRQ
The assay is described as follows: Inhibition of PI3Kdelta (unknown origin) at 200 nM by ADP-gloassay relative to control. In short, it runs like this:
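PI3Kδ was tested with the PI3K-Glo Class I Profiling Kit and a luminescence read-out, following the manufacturer's protocol. Each compound was tested at a single concentration of 200 nM and expressed as percent inhibition versus control.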
On the technique in general: ADP-Glo turns the ADP formed in a reaction into a luminescent signal.

For assay [3], the system named is Raji. The assay is described as follows: Antiproliferative activity against human Raji cells after 48 hrs by CCK8 assay. Type of assay: functional, cell-based. In short, it runs like this: (§1)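 Raji and Ramos cells grown in RPMI1640 or IMDM with 10% FBS, 37 °C, 5% CO2. Seeded at 3000-5000 cells/well and left 12-24 h before dosing. Several compound concentrations given for 48 h. CCK-8 then added for 4 h and OD read at 450 nm. IC50 is the concentration giving 50% cell death versus control, calculated from inhibition ratios.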
Background: Tetrazolium assays rely on reduction of a dye to a coloured formazan, in cell work by metabolically active cells.

Assay [4] addresses T1, Tyrosine-protein kinase BTK. The note with it: at 200 nM.
The target of assay [5] is T3, Phosphatidylinositol 4,5-bisphosphate 3-kinase catalytic subunit delta isoform (Homo sapiens, UniProt O00329).
T3 sequence (O00329 whole entry): T2 sequence (whole entry)
The assay is described as follows: Inhibition of PI3Kdelta (unknown origin) by ADP-gloassay. The gist of the method: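 PI3K isoform activity was measured with the PI3K-Glo Class I Profiling Kit, a luminescent ADP-Glo-type read-out, following the manufacturer's protocol.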

Assay [6] has as its system Ramos. The assay is described as follows: Antiproliferative activity against human Ramos cells after 48 hrs by CCK8 assay. Type of assay: functional, cell-based. The gist of the method: as §1
The test system of assay [7] is Raji. The assay is described as follows: Antiproliferative activity against human Raji cells at 5 uM up to 24 hrs by CCK8 assay. Type of assay: functional, cell-based. The gist of the method: (§2)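 Raji (Burkitt lymphoma) cells in RPMI1640 or IMDM with 10% FBS, 37 °C, 5% CO2; seeded 3000-5000 cells/well, preincubated 12-24 h, then exposed to compound. Cells collected at different times and viability read by CCK-8 (4 h incubation, OD 450 nm).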

For assay [8], the system named is Raji. The assay is described as follows: Antiproliferative activity against human Raji cells at 5 uM after 24 hrs by CCK8 assay. Type of assay: functional, cell-based. In short, it runs like this: as §2
Assay [9] deals with Ramos. The assay is described as follows: Induction of apoptosis in human Ramos cells assessed as early apoptotic cells at 5 uM after 48 hrs by Annexin-V-FITC/propidium iodide staining based flow cytometric analysis (reference value: 1.08%). Type of assay: functional. On the technique in general: In flow cytometry, cells or beads pass a laser one at a time.
The test system of assay [10] is Ramos. As to the kind of experiment: Induction of apoptosis in human Ramos cells assessed as late apoptotic cells at 5 uM after 48 hrs by Annexin-V-FITC/propidium iodide staining based flow cytometric analysis (reference value: 0.98%). The format is functional.
For assay [11], the system named is Ramos. As to the kind of experiment: Induction of apoptosis in human Ramos cells assessed as necrotic cells at 5 uM after 48 hrs by Annexin-V-FITC/propidium iodide staining based flow cytometric analysis (reference value: 1.11%). Type of assay: functional.
Assay [12] deals with Ramos. As to the kind of experiment: Induction of apoptosis in human Ramos cells assessed as viable cells at 5 uM after 48 hrs by Annexin-V-FITC/propidium iodide staining based flow cytometric analysis (reference value: 96.83%). Conditions: read-out: Activity. Type of assay: functional.
Assay [13] deals with Ramos. As to the kind of experiment: Cell cycle arrest in human Ramos cells assessed as accumulation at G0/G1 phase at 5 uM after 48 hrs by propidium iodide staining based flow cytometric analysis (reference value: 24.65%). Type of assay: functional.
The test system of assay [14] is Ramos. As to the kind of experiment: Cell cycle arrest in human Ramos cells assessed as accumulation at S phase at 5 uM after 48 hrs by propidium iodide staining based flow cytometric analysis (reference value: 71.08%). The format is functional.
Assay [15] deals with Ramos. The assay is described as follows: Cell cycle arrest in human Ramos cells assessed as accumulation at G2/M phase at 5 uM after 48 hrs by propidium iodide staining based flow cytometric analysis (reference value: 4.26%). Type of assay: functional.
Assay [16] concerns Ramos. The assay is described as follows: Cell cycle arrest in human Ramos cells assessed as accumulation at apoptotic phase at 5 uM after 48 hrs by propidium iodide staining based flow cytometric analysis (reference value: 5.03%). The format is functional.
In assay [17] the target is T2, Phosphatidylinositol 4,5-bisphosphate 3-kinase catalytic subunit delta isoform (Homo sapiens). As to the kind of experiment: Inhibition of PI3Kdelta in human Ramos cells assessed as reduction in Akt phosphorylation at Ser473 residues at 0.25 to 1 uM after 4 hrs by Western blot analysis. Type of assay: cell-based. The gist of the method:
(§3)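 Ramos cells pretreated with compound for 4 h, then stimulated or not with anti-human IgM F(ab')2. Cells were washed in PBS and lysed on ice for 0.5 h in Tris-Cl pH 6.8/SDS/glycerol/β-mercaptoethanol/PMSF/NaF/DTT buffer, then heated. Protein was quantified by BCA, with equal amounts run on 12% SDS-PAGE and semi-dry blotted to PVDF. Primary antibodies overnight at 4 °C, HRP secondary 1 h at 37 °C, ECL detection on film.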

For assay [18] the target is unchanged. As to the kind of experiment: Inhibition of PI3Kdelta in human Ramos cells assessed as reduction in mTOR phosphorylation at Ser2481 residues at 0.25 to 1 uM after 4 hrs by Western blot analysis. Type of assay: cell-based. In short, it runs like this:
as §3

T1 sequence (Q06187 whole entry, canonical isoform): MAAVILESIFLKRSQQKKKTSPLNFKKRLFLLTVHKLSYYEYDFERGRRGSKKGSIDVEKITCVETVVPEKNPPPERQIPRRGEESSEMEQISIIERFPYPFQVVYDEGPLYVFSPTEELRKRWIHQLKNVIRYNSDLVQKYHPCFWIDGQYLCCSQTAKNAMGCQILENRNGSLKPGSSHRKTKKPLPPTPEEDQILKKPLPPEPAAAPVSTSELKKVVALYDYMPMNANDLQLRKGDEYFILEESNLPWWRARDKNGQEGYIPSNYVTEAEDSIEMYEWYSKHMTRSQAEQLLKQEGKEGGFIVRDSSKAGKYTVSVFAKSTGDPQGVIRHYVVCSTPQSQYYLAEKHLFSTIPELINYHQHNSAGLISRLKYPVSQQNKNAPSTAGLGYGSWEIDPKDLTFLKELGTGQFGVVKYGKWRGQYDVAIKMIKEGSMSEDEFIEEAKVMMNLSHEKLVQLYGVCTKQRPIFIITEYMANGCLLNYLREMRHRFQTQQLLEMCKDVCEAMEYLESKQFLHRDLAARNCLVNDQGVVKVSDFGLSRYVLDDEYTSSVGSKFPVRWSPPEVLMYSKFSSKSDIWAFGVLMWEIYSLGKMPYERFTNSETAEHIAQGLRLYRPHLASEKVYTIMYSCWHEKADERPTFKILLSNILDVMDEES

A word on the IC50: it is the concentration that inhibits the measured activity by half. Read a high IC50 as lower potency. By inhibition is commonly meant the percentage by which the read-out fell short of the control. Take `COc1ccc(-c2cnc3oc4ccc(=O)n(-c5ccc(NC(=O)CN(C)C)cc5)c4c3c2)cn1`: the IC50 is 0.15 µM in [1] and over 40 µM with Raji [3]. Besides, the inhibition entry in [2] was “inactive”. The inhibition in assay [4] was determined as 58.8%.

`C=CC(=O)Nc1cccc(-n2c(=O)ccc3oc4ccc(-c5ccc(F)nc5)cc4c32)c1` came in with an inhibition in assay [2] of 34%. The IC50 stood at 0.92 µM in assay [5], 2.2 µM in the assay on Raji [3] and 1.86 µM with Ramos [6].

As to `CN(C)CC(=O)Nc1ccc(-n2c(=O)ccc3oc4ccc(C5CCNCC5)cc4c32)cc1`, in assay [2], the inhibition result is “inactive”. This compound also came in with an IC50 with Raji [3] of 2.4 µM. The same compound yielded an inhibition in [4] of 33.1%.

Take `C=CC(=O)Nc1ccc(-n2c(=O)ccc3oc4ccc(-c5ccc(F)nc5)cc4c32)cc1`: the inhibition in assay [2] was determined as 31.7%; in assay [4], 32.1%. The half-inhibitory concentration (IC50) in assay [5] was 1.27 µM; in the assay on Raji [3], 7.3 µM; in the assay with Ramos [6], 1.65 µM.

As for `C=CC(=O)Nc1ccc(-n2c(=O)ccc3oc4ncc(-c5cccnc5)cc4c32)cc1`, the inhibition worked out at 34.2% in [2] and 38.7% in assay [4]. In addition, the IC50 came out at 1 µM in assay [5], 7.4 µM in the assay on Raji [3] and 1.33 µM in the assay with Ramos [6].

Turning to `CN(C)CC(=O)Nc1ccc(-n2c(=O)ccc3oc4ccc(-c5cccnc5)cc4c32)cc1`, the IC50 in [1] turned out to be 0.05 µM; in the assay with Raji [3], 7.1 µM; with Ramos [6], 3.43 µM. Further, the inhibition entry in assay [2] is “inactive”. For the same compound, in assay [4], the inhibition was determined as 63.4%.

Consider `COc1ccc(-c2cnc3oc4ccc(=O)n(-c5ccc(NC(=O)CN6CCCCC6)cc5)c4c3c2)cn1`, for which the IC50 in [1] is 0.125 µM; with Raji [3], over 40 µM. The inhibition result in assay [2] was “inactive”. In assay [4], this compound registered an inhibition of 55%.

Take `COc1ccc(-c2cnc3oc4ccc(=O)n(-c5ccc(NC(=O)CN6CCNCC6)cc5)c4c3c2)cn1`: the inhibition result in [2] was “inactive”. Besides, half-maximal inhibition in the assay on Raji [3] (IC50) was put at 33.7 µM. Further, in [4], the inhibition amounted to 32%.

In the case of `CN(C)CC(=O)Nc1ccc(-n2c(=O)ccc3oc4ccc(-c5ccc(O)cc5)cc4c32)cc1`, the IC50 amounted to 0.15 µM in assay [1] and 1.8 µM with Raji [3]. Further, in assay [2], the inhibition entry is “inactive”. Further, the inhibition in [4] amounted to 51.7%.

In the assay on Ramos [6], `C=CC(=O)N1CCC[C@@H](n2nc(-c3ccc(Oc4ccccc4)cc3)c3c(N)ncnc32)C1` [IBRUTINIB] showed an IC50 of 5.8 µM. The outcome in the assay on Raji [7] was inactive. Also, the outcome with Raji [8] was Active. Also, the Activity in the assay with Ramos [9] is listed as 5.12%; with Ramos [10], 2.71%; with Ramos [11] it was 0.37%; with Ramos [13], 30.5%; in the assay on Ramos [14] it was 65.18%; in the assay with Ramos [15], 4.26%. In the assay with Ramos [16], the Activity came out at 4.33%. Moreover, the viability at 5 µM in the assay on Ramos [12] is 91.8%.

Consider `CN(C)CC(=O)Nc1ccc(-n2c(=O)ccc3oc4ccc(C5CCN(C(=O)OC(C)(C)C)CC5)cc4c32)cc1`, for which the inhibition result in [2] was “inactive”. Also, the IC50 with Raji [3] came to 7 µM. For the same compound, the inhibition in assay [4] amounted to 49.2%.

`Cn1c(=O)n(-c2ccc(C(C)(C)C#N)cc2)c2c3cc(-c4cnc5ccccc5c4)ccc3ncc21` [DACTOLISIB]: the IC50 was found to be 0.22 µM with Raji [3] and 0.0068 µM in the assay with Ramos [6]. Further, the Activity in the assay on Ramos [9] was 53.54%; in the assay on Ramos [10], 40.03%; in the assay on Ramos [11], 0.64%; in the assay on Ramos [13], 59.66%; in the assay with Ramos [14], 35.34%; with Ramos [15], 5%. For the same compound, in the assay with Ramos [16], the Activity came out at 58.92%. Also, in the assay with Ramos [12], the viability at 5 µM is 5.78%. The inhibition entry in [17] and in [18] was “Active” each time.

As to `C=CC(=O)Nc1cccc(-n2c(=O)ccc3oc4ccc(-c5ccc(OC)nc5)cc4c32)c1`, the IC50 in assay [1] was 0.08 µM; in the assay on Raji [3], 2.4 µM; in the assay on Ramos [6] it was 1.3 µM. In addition, the figures for the inhibition in assay [2] and in [4] were 11.3% and 67.3%, respectively.

As for `CN(C)CC(=O)Nc1ccc(-n2c(=O)ccc3oc4ccc(-c5cccc6[nH]ccc56)cc4c32)cc1`, the inhibition entry in [2] is “inactive”. In the assay on Raji [3], the IC50 stood at 18.8 µM. The same compound came in with an inhibition in assay [4] of 47.2%.
